Tests used:
[1] = tested on: HTLV-1 Gag cleavage in SP cells (chronically infected with HTLV-1); test: SP cell protease inhibition treatment, Gag processing by anti-p24 immunoblot; type: cell-based; details: 48 h; for Amount of full-length (FL) Gag and larger size cleavage intermediates (CI): SP cell lysates and supernatants, 50 µM or 100 µM; for FL Gag band percentage (mean ± SEM), cell lysate: SP cell lysate, DMSO 2.0 ± 1.0%; for FL Gag band percentage (mean ± SEM), cell lysate / FL Gag band percentage (mean ± SEM), viral particles produced from SP cells: n=3; for FL Gag band percentage (mean ± SEM), viral particles produced from SP cells: particles in cell culture supernatant
Procedure, shortened: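 SP cells kept in RPMI with 20% FC3 serum, 1% penicillin-streptomycin and human IL-2 (10 U/ml). Medium exchanged for medium containing 50 or 100 µM test compound, or 0.01% v/v DMSO control, for 48 h at 37 °C and 5% CO2. Supernatant was 0.22 µm-filtered and pelleted over an 8% Optiprep cushion, with pellet lysed in RIPA buffer. Lysates and pellets were immunoblotted with anti-p24. FL Gag was quantified as % of lane bands, reported as mean ± SEM (n=3), and compared with DMSO by one-tailed t-test.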

[2] = tested on: wild type (WT) HIV-1 protease; details: cited from earlier work
HTLV-1 protease = HTLV-1 protease (Human T-cell leukemia virus type I, UniProt Q82134, L40I); details: relative to UM6

Row | SMILES | Amount of full-length (FL) Gag and larger size cleavage intermediates (CI) [1] | Potency against wild type (WT) HIV-1 protease [2] | FL Gag band percentage (mean ± SEM), cell lysate ([1]; 50 µM inhibitor) | FL Gag band percentage (mean ± SEM), cell lysate ([1]; 100 µM inhibitor) | FL Gag band percentage (mean ± SEM), viral particles produced from SP cells ([1]; 50 µM inhibitor) | FL Gag band percentage (mean ± SEM), viral particles produced from SP cells ([1]; 100 µM inhibitor) | Fold better inhibition of HTLV-1 protease than UM6 (HTLV-1 protease)
1 | CC(C)CN(C[C@@H](O)[C@H](Cc1ccccc1)NC(=O)O[C@H]1CO[C@H]2OCC[C@H]21)S(=O)(=O)c1ccc(N)cc1 [DRV, darunavir, reference compound] | increased | low-picomolar |  |  |  |  | 
2 | CCOP(=O)(COc1ccc(C[C@H](NC(=O)O[C@H]2CO[C@H]3OCC[C@H]32)[C@H](O)CN(CC(CC)CC)S(=O)(=O)c2ccc(N)cc2)cc1)OCC [PU6] | increased |  | 32.4 ± 15.5% | 41.0 ± 13.7% | 5.8 ± 2.8% | 12.9 ± 3.1% | 4 fold
